Data reported in ChEMBL document CHEMBL1147769 (Bioorg Med Chem Lett, 2006).
pIC50: −log10 of the molar value. Starred links: 1 amine or outer side, 2 acyl side, 3 side chain; linkers in the order of their positions; H or OH if unused. Positions of bridges follow the written chain, without caps; N, C: chain ends. Non-standard residues stand in square brackets, D forms with d. Residues, ends and D or L forms follow the SMILES beside them. Chains are numbered I, II in the order given. NHNH = N(N[*:2])[*:1]

Legend:
[1] = target: T1, Delta-type opioid receptor (Homo sapiens, UniProt P41143); assay: Displacement of [3H]DPDPE from delta opioid receptor
T1 sequence (P41143 whole entry): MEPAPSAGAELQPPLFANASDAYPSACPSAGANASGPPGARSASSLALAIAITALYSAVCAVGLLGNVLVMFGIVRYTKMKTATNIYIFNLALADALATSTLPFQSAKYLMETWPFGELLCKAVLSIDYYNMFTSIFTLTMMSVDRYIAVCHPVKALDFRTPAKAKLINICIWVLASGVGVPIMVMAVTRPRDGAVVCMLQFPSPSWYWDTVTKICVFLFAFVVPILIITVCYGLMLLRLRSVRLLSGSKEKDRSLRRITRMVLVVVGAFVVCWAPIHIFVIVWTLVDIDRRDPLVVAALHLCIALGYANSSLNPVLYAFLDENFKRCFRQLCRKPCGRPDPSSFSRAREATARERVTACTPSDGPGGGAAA
Method in brief: (§1)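 Competition binding on membranes from transfected cells stably expressing the mu or delta opioid receptor. Radioligands were [3H]DAMGO for mu and [3H]DPDPE for delta.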

[2] = target: Delta-type opioid receptor (Mus musculus, UniProt P32300); assay: Activity at delta opioid receptor in mouse vas deferens; type: functional, tissue-based
Delta-type opioid receptor (Mus musculus, UniProt P32300), sequence (P32300 whole entry): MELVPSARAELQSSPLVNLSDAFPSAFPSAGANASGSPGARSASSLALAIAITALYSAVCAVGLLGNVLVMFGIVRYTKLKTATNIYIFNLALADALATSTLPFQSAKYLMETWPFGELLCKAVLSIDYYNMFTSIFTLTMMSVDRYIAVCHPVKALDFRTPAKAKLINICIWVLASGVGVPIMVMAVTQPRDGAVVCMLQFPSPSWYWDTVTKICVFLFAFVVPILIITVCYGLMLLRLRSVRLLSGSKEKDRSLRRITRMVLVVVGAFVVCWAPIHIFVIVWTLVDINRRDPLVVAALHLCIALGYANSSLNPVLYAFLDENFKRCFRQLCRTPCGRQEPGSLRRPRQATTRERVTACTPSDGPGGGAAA
Method in brief: (§2)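 Isolated tissue bioassays, mouse vas deferens for delta and guinea pig ileum LMMP for mu. Data fitted to the Hill equation by computerized non-linear least squares, giving IC50, relative potency and their standard errors. IC50 is the mean of at least four experiments.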

[3] = target: Mu-type opioid receptor (Cavia porcellus, UniProt P97266); assay: Activity at mu opioid receptor in longitudinal muscle myenteric plexus from guinea pig ileum; type: functional, tissue-based; method in brief: as §2
Mu-type opioid receptor (Cavia porcellus, UniProt P97266), sequence (P97266 whole entry): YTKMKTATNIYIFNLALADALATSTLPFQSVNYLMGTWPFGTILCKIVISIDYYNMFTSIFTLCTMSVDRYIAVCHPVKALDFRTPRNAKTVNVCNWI

[4] = target: Mu-type opioid receptor (Homo sapiens, UniProt P35372); assay: Displacement of [3H]DAMGO from mu opioid receptor; method in brief: as §1
Mu-type opioid receptor (Homo sapiens, UniProt P35372), sequence (P35372 whole entry): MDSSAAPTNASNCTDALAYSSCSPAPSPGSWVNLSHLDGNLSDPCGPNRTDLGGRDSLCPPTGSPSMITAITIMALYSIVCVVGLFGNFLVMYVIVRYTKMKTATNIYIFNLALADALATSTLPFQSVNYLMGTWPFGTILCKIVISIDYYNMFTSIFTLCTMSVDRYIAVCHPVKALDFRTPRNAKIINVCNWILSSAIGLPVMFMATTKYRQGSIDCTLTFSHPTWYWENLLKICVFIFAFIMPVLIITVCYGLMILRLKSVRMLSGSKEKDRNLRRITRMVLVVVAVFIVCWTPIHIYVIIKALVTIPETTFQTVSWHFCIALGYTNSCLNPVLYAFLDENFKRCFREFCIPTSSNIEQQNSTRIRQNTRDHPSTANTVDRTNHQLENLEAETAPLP

[5] = target: T1, Delta-type opioid receptor; assay: Agonistic efficacy at human delta opioid receptor by [35S]GTP-gammaS binding assay; type: functional
Method in brief: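 Cells expressing human DOR (delta) or rat MOR (mu) incubated with increasing test-compound concentrations and 0.1 nM [35S]GTP-gamma-S in assay buffer, duplicates, 90 min at 30 °C. Stopped by vacuum filtration through GF/B filters pretreated with assay buffer, then four washes with ice-cold 15 mM Tris/120 mM NaCl pH 7.4. Bound radioactivity counted by liquid scintillation after overnight extraction; Emax read as agonist-stimulated binding.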

[6] = target: Mu-type opioid receptor (Rattus norvegicus, UniProt P33535); assay: Agonistic efficacy at rat mu opioid receptor by [35S]GTPgammaS binding assay
Mu-type opioid receptor (Rattus norvegicus, UniProt P33535), sequence (P33535 whole entry): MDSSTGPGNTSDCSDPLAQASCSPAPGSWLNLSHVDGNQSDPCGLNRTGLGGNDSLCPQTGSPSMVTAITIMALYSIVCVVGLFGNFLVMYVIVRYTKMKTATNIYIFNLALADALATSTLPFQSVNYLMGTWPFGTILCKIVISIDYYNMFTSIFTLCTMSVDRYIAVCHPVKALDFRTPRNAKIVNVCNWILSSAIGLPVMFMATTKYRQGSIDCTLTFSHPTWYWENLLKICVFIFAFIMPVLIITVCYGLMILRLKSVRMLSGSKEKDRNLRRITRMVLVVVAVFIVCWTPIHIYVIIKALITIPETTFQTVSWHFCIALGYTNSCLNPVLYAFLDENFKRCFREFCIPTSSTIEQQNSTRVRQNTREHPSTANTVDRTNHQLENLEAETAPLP

Row | Structure (SMILES) | pIC50 [1] | pIC50 [2] | pIC50 [3] | pIC50 [4] | Emax [5] [%] | pIC50 [5] | pIC50 [6]
1 | N[C@@H](Cc1ccc(O)cc1)C(=O)N[C@@H]1CSSC[C@@H](NC(=O)[C@@H](N)Cc2ccc(O)cc2)C(=O)NCC(=O)N[C@@H](Cc2ccccc2)C(=O)NNC(=O)[C@H](Cc2ccccc2)NC(=O)CNC1=O (I: H-Y[dC]GF / II: H-Y[dC]GF; disulfide I:2-II:2; linker I:C-II:C via NHNH) | 9.06 | 8.00 | 7.60 | 9.22 | 100 | 9.06 | 9.70
2 | N[C@@H](Cc1ccc(O)cc1)C(=O)N[C@H]1CSSC[C@H](NC(=O)[C@@H](N)Cc2ccc(O)cc2)C(=O)NCC(=O)N[C@@H](Cc2ccccc2)C(=O)NNC(=O)[C@H](Cc2ccccc2)NC(=O)CNC1=O (I: H-YCGF / II: H-YCGF; disulfide I:2-II:2; linker I:C-II:C via NHNH) | 7.28 | 6.24 | 6.38 | 6.89 | 58 | 6.59 | 6.92
3 | C[C@@H](NC(=O)[C@@H](N)Cc1ccc(O)cc1)C(=O)NCC(=O)N[C@@H](Cc1ccccc1)C(=O)NNC(=O)[C@H](Cc1ccccc1)NC(=O)CNC(=O)[C@@H](C)NC(=O)[C@@H](N)Cc1ccc(O)cc1 [BIPHALIN] |  |  |  |  | 27 |  | 8.22
